Experimental data from ChEMBL document CHEMBL1681781, “Structure based design and syntheses of amino-1H-pyrazole amide derivatives as selective Raf kinase inhibitors in melanoma cells” (Bioorg Med Chem, 2011).
pIC50: −log10 of the molar value. Activity calls are given as the source filed them. The rule behind the calls is not given here.

What was measured:
[1] = tested on: Serine/threonine-protein kinase B-raf (Homo sapiens), P15056 [V600E]; experiment: Inhibition of B-Raf V600E mutant
HS27 = experiment: Antiproliferative activity against human HS27 cells assessed as growth inhibition after 24 hrs by MTT assay; type: functional; conditions: HS27, 24 h
[2] = (§1) Antiproliferative activity against human A375P cells assessed as growth inhibition after 24 hrs by MTT assay; type: functional
Procedure, shortened: (§2)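 A375P cells kept in DMEM with 10% FBS and 1% penicillin/streptomycin at 37 °C under 5% CO2. Cells lifted with 0.05% trypsin–0.02% EDTA, seeded at 5 × 10^3 cells/well and left 24 h before dosing. Test compounds given as a 3-fold serial dilution over 12 points. Viability read by MTT reduction, absorbance at 590 nm.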

[3] = molecular target: RAF proto-oncogene serine/threonine-protein kinase (Homo sapiens, UniProt P04049); experiment: Inhibition of C-Raf assessed as [33P]gamma-ATP incorporation into substrate after 40 mins by scintillation counting
RAF proto-oncogene serine/threonine-protein kinase, sequence (P04049 whole entry): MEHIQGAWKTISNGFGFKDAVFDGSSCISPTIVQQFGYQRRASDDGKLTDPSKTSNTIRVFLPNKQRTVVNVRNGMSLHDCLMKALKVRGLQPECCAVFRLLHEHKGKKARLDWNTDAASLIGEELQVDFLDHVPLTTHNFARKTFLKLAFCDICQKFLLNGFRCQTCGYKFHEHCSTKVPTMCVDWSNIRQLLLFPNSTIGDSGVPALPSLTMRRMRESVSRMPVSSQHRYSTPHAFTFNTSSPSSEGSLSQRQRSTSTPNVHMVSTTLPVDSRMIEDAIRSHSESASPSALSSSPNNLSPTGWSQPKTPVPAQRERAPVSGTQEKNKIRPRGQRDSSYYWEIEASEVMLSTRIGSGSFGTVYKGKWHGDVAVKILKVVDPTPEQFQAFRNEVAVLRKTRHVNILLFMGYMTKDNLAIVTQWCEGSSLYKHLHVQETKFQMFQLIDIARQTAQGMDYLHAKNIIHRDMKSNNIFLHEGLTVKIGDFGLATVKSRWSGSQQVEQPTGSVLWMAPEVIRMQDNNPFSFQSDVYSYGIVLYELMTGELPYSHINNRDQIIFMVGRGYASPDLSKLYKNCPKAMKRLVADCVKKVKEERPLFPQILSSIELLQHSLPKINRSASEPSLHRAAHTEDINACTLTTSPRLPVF
Procedure, shortened: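 Human C-RAF (5–10 mU) in 25 mM Tris pH 7.5, 0.02 mM EGTA, 10 mM Mg acetate, with 0.66 mg/mL myelin basic protein as substrate and [γ-33P]ATP. Reaction started by adding the Mg-ATP mix and run 40 min at room temperature. Stopped with 3% phosphoric acid, spotted on P30 filtermat, washed in 75 mM phosphoric acid and methanol, then scintillation counted.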

A375P = experiment: as §1; type: functional; procedure, shortened: as §2
[4] = molecular target: Serine/threonine-protein kinase mTOR (Homo sapiens, UniProt P42345); experiment: inhibition of mTOR

Serine/threonine-protein kinase B-raf (Homo sapiens), P15056 [V600E], sequence (P15056 whole entry V600E): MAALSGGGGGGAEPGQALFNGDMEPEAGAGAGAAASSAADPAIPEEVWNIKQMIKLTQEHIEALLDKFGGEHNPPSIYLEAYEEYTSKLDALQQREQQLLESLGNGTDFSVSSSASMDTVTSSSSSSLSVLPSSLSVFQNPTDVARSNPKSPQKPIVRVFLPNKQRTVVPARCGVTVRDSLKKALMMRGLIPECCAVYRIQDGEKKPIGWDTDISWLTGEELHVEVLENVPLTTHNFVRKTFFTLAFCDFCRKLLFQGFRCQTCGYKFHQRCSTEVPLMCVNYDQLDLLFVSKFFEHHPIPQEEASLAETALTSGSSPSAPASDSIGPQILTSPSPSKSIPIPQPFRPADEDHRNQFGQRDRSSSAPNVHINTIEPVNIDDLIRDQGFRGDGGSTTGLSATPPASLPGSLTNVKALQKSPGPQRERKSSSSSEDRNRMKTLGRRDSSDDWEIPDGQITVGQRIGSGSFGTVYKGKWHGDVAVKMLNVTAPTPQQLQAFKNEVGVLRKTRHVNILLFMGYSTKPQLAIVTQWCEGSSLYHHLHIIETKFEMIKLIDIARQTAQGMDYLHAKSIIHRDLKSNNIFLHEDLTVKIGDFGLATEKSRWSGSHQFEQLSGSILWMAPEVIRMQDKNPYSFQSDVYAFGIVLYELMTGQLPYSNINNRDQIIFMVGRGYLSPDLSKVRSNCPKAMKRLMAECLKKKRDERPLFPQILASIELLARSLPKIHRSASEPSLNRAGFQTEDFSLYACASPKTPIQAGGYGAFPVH

Q: With `O=C1Nc2ccc(I)cc2C1=Cc1cc(Br)c(O)c(Br)c1` as the compound, how does the pIC50 [1] read?
A: 8.41

Q: For `COc1ccc(Cn2ncc(NC(=O)c3cc(NC(=O)Nc4ccc(C(F)(F)F)cc4)ccc3C)c2N)cc1`, which GI50 (HS27) is on record?
A: > 30 µM

Q: What about the GI50 [2] of the same compound?
A: > 30 µM

Q: For `COc1ccc(Cn2ncc(NC(=O)c3cc(NC(=O)c4cc(N5CCN(C)CC5)cc(C(F)(F)F)c4)ccc3C)c2N)cc1`, which GI50 (HS27) is on record?
A: > 30 µM

Q: And the pIC50 [3]?
A: 6.62

Q: What about the GI50 [2] of the same compound?
A: 4.51 µM

Q: What about the inhibition [1] of the same compound?
A: inactive

Q: What does the source list for `COc1ccc(Cn2ncc(NC(=O)c3cc(NC(=O)Nc4cc(Cl)c(Cl)cc4Cl)ccc3C)c2N)cc1`?
A: GI50 (HS27): > 30 µM; GI50 [2]: 11.4 µM

Q: For `CNC(=O)c1cc(Oc2ccc(NC(=O)Nc3ccc(Cl)c(C(F)(F)F)c3)cc2)ccn1` [SORAFENIB], which GI50 [2] is on record?
A: 5.58 µM

Q: Which results are given for `COc1ccc(Cn2ncc(NC(=O)c3ccc(NC(=O)Nc4ccc(Cl)cc4)cc3C)c2N)cc1`?
A: GI50 (HS27): > 30 µM; GI50 (A375P): inactive

Q: Which GI50 (HS27) does the source give for `COc1ccc(Cn2ncc(NC(=O)c3cc(NC(=O)c4cc(-c5ccc(Cl)cc5)on4)ccc3C)c2N)cc1` here?
A: > 30 µM

Q: What about the GI50 [2] of the same compound?
A: 1.39 µM

Q: With `O=c1cc(N2CCOCC2)oc2c(-c3ccccc3)cccc12` [LY-294002] as the compound, how does the pIC50 [4] read?
A: 5.52

Q: With `COc1ccc(Cn2ncc(NC(=O)c3ccc(NC(=O)Nc4cc(N5CCOCC5)cc(C(F)(F)F)c4)cc3C)c2N)cc1` as the compound, how does the GI50 (HS27) read?
A: > 30 µM

Q: What about the GI50 [2] of the same compound?
A: 51.5 µM

Q: What does the source list for `COc1ccc(Cn2ncc(NC(=O)c3cc(NC(=O)c4cc(-n5cnc(C)c5)cc(C(F)(F)F)c4)ccc3C)c2N)cc1`?
A: GI50 (HS27): > 30 µM; GI50 [2]: 11.3 µM

Q: Which GI50 (HS27) does the source give for `COc1ccc(Cn2ncc(NC(=O)c3cc(NC(=O)Nc4c(Cl)cccc4Cl)ccc3C)c2N)cc1` here?
A: > 30 µM

Q: And the GI50 (A375P)?
A: inactive

Q: Which results are given for `COc1ccc(Cn2ncc(NC(=O)c3cc(NC(=O)c4ccc([N+](=O)[O-])c(C(F)(F)F)c4)ccc3C)c2N)cc1`?
A: GI50 (HS27): > 30 µM; GI50 [2]: 27.9 µM

Q: Which GI50 (HS27) does the source give for `COc1ccc(Cn2ncc(NC(=O)c3cc(NC(=O)c4ccc(-c5cc(C(F)(F)F)ccc5Cl)o4)ccc3C)c2N)cc1` here?
A: > 30 µM

Q: What about the GI50 (A375P) of the same compound?
A: inactive

Q: With `COc1ccc(Cn2ncc(NC(=O)c3cc(NC(=O)c4cnn(-c5ccc(Cl)cc5)c4C(F)(F)F)ccc3C)c2N)cc1` as the compound, how does the GI50 (HS27) read?
A: > 30 µM

Q: And the GI50 [2]?
A: > 30 µM

Q: Which results are given for `COc1ccc(Cn2ncc(NC(=O)c3ccc(NC(=O)c4cnn(-c5ccccc5)c4C(F)(F)F)cc3C)c2N)cc1`?
A: GI50 (HS27): > 30 µM; GI50 (A375P): inactive

Q: Which GI50 (HS27) does the source give for `COc1ccc(Cn2ncc(NC(=O)c3cc(NC(=O)c4cccc(C(F)(F)F)c4)ccc3C)c2N)cc1` here?
A: > 30 µM

Q: What about the pIC50 [3] of the same compound?
A: 7.65

Q: And the GI50 [2]?
A: 5.53 µM

Q: What about the inhibition [1] of the same compound?
A: inactive

Q: What does the source list for `COc1ccc(Cn2ncc(NC(=O)c3ccc(NC(=O)Nc4nccc(C(F)(F)F)n4)cc3C)c2N)cc1`?
A: GI50 (HS27): > 30 µM; GI50 (A375P): inactive

Q: Which GI50 (HS27) does the source give for `COc1ccc(Cn2ncc(NC(=O)c3ccc(NC(=O)Nc4ccc(Cl)c(Cl)c4)cc3C)c2N)cc1` here?
A: > 30 µM

Q: What about the GI50 [2] of the same compound?
A: 4.12 µM

Q: Which results are given for `COc1ccc(Cn2ncc(NC(=O)c3ccc(NC(=O)c4cnccn4)cc3C)c2N)cc1`?
A: GI50 (HS27): > 30 µM; GI50 (A375P): inactive

Q: Which GI50 (HS27) does the source give for `COc1ccc(Cn2ncc(NC(=O)c3ccc(NC(=O)Nc4cccc(C(F)(F)F)c4)cc3C)c2N)cc1` here?
A: > 30 µM

Q: And the GI50 [2]?
A: > 30 µM

Q: Which results are given for `COc1ccc(Cn2ncc(NC(=O)c3ccc(NC(=O)Nc4ccc(Cl)c(C(F)(F)F)c4)cc3C)c2N)cc1`?
A: GI50 (HS27): > 30 µM; pIC50 [3]: 5.08; GI50 [2]: 33.2 µM; inhibition [1]: inactive

Q: What does the source list for `COc1ccc(Cn2ncc(NC(=O)c3ccc(NC(=O)c4cc5ccccc5o4)cc3C)c2N)cc1`?
A: GI50 (HS27): > 30 µM; GI50 [2]: > 30 µM

Q: Which GI50 (HS27) does the source give for `COc1ccc(Cn2ncc(NC(=O)c3ccc(NC(=O)Nc4cccc(Cl)c4)cc3C)c2N)cc1` here?
A: > 30 µM

Q: What about the GI50 [2] of the same compound?
A: 36.5 µM

Q: For `COc1ccc(Cn2ncc(NC(=O)c3ccc(NC(=O)c4cc(-c5ccc(Cl)cc5)on4)cc3C)c2N)cc1`, which GI50 (HS27) is on record?
A: > 30 µM

Q: What about the GI50 [2] of the same compound?
A: 24.9 µM

Q: For `COc1ccc(Cn2ncc(NC(=O)c3ccc(NC(=O)c4cc(C)on4)cc3C)c2N)cc1`, which GI50 (HS27) is on record?
A: > 30 µM

Q: What about the GI50 (A375P) of the same compound?
A: inactive

Q: For `COc1ccc(Cn2ncc(NC(=O)c3cc(NC(=O)c4ccnc(Cl)c4)ccc3C)c2N)cc1`, which GI50 (HS27) is on record?
A: > 30 µM

Q: What about the GI50 (A375P) of the same compound?
A: inactive

Q: With `COc1ccc(Cn2ncc(NC(=O)c3cc(NC(=O)c4ncc(-c5ccncc5)s4)ccc3C)c2N)cc1` as the compound, how does the GI50 (HS27) read?
A: > 30 µM

Q: And the GI50 (A375P)?
A: inactive

Q: For `COc1ccc(Cn2ncc(NC(=O)c3ccc(NC(=O)Nc4cc(-n5cnc(C)c5)cc(C(F)(F)F)c4)cc3C)c2N)cc1`, which GI50 (HS27) is on record?
A: > 30 µM

Q: What about the GI50 [2] of the same compound?
A: 5.71 µM

Q: For `COc1ccc(Cn2ncc(NC(=O)c3ccc(NC(=O)c4cc5ccccc5s4)cc3C)c2N)cc1`, which GI50 (HS27) is on record?
A: > 30 µM

Q: And the GI50 [2]?
A: > 30 µM

Q: Which GI50 (HS27) does the source give for `COc1ccc(Cn2ncc(NC(=O)c3cc(NC(=O)Nc4cc(C)no4)ccc3C)c2N)cc1` here?
A: > 30 µM

Q: What about the GI50 (A375P) of the same compound?
A: inactive

Q: With `COc1ccc(Cn2ncc(NC(=O)c3cc(NC(=O)Nc4ccc(C(F)(F)F)cc4C(F)(F)F)ccc3C)c2N)cc1` as the compound, how does the GI50 (HS27) read?
A: > 30 µM

Q: What about the GI50 (A375P) of the same compound?
A: inactive

Q: What does the source list for `COc1ccc(Cn2ncc(NC(=O)c3cc(NC(=O)Nc4cccc(Cl)c4)ccc3C)c2N)cc1`?
A: GI50 (HS27): > 30 µM; GI50 [2]: 0.21 µM

Q: For `COc1ccc(Cn2ncc(NC(=O)c3ccc(NC(=O)Nc4cc(C(F)(F)F)ccc4N4CCOCC4)cc3C)c2N)cc1`, which GI50 (HS27) is on record?
A: > 30 µM

Q: And the GI50 [2]?
A: > 100 µM

Q: Which GI50 (HS27) does the source give for `COc1ccc(Cn2ncc(NC(=O)c3cc(NC(=O)NC4CCCCC4)ccc3C)c2N)cc1` here?
A: > 30 µM

Q: What about the GI50 (A375P) of the same compound?
A: inactive

Q: What does the source list for `COc1ccc(Cn2ncc(NC(=O)c3cc(NC(=O)Nc4ccc(Cl)cc4)ccc3C)c2N)cc1`?
A: GI50 (HS27): > 30 µM; GI50 [2]: 8.73 µM

Q: Which results are given for `Cc1ccc(NC(=O)Nc2ccc(Cl)c(C(F)(F)F)c2)cc1C(=O)Nc1cnn(Cc2ccccc2)c1N`?
A: GI50 (HS27): > 30 µM; GI50 [2]: 15.9 µM
